Assay outcomes (PubChem BioAssay)
E-selectin induc: induces E-selectin expression in human endothelial cells. hit rate 0.37% among 260,000. activation, % at 7.58 µM. HUVEC E-selectin immunofluorescence imaging; normalized: neutral wells 0, TNF-alpha wells 100;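 active = mean E-selectin-positive cell signal at least 10% of the positive control, reached in at least 60% of replicates, without over 20% cell loss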
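System: HUVEC, human umbilical vein endothelial cells; quantity: 3,000 cells/well; buffer or medium: EGM-2 medium, gelatin-coated wells; dosing: single-point compound dose; detection: immunofluorescence imaging; evaluation: % PE-positive cells; benchmarks: TNF-alpha, DMSO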
DENV2 CPE rescue: inhibitors of DENV2 cytopathic effect. DENV2-infected cells, cytopathic effect rescue, plate reader. CPE inhibition, % at 9.99 µM. hit rate 1.7% among 350,000; in the data active = CPE inhibition above about 20%, passing the limit was not always enough; tested in BHK-21 cells;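 also: 0% = median of neutral control wells and 100% = median of positive control wells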
SIRT5 inh: blocks human SIRT5 desuccinylation of peptide; inhibition, % at 15 µM; Purified SirT5, succinyl-peptide AMC, trypsin-coupled fluorescence; hit rate 1.1% among 330,000; in the data active = inhibition above about 15%
Target sequence (Q9NXA8 whole entry, looked up): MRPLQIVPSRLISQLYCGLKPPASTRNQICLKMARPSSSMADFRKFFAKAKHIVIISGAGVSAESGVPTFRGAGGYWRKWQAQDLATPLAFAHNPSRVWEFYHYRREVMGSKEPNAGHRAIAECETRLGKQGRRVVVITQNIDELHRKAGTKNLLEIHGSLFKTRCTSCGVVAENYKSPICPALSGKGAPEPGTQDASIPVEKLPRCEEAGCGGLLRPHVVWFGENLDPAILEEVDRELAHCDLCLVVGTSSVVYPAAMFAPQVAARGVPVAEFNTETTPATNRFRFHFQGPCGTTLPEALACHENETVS
An asterisk follows results filed as active; u = inconclusive; x = no result shown; ! = not active in a repeat. An excerpt weighted towards active compounds, which were near 2.8% of everything screened.

SMILES	E-selectin induc	DENV2 CPE rescue	SIRT5 inh
O=C(CN1CCOCC1)N1CCCCN2[C@H](CO)[C@H](c3ccc(/C=C/c4ccccc4)cc3)[C@@H]2C1	0	u	1
COc1ccc2c3c([nH]c2c1)[C@H](CO)N(Cc1ccccc1Cl)CC31CN(C(C)=O)C1	-1	0	x
C[C@@H]1CCCCO[C@H](CN(C)S(=O)(=O)c2ccc(Cl)cc2)[C@H](C)CN([C@H](C)CO)C(=O)c2cc(N(C)C)ccc2O1	1	89*	5
Cc1ccc(S(=O)(=O)N(C)C[C@H]2OCCCC[C@H](C)Oc3ccc(NC(=O)Nc4ccc(C(F)(F)F)cc4)cc3C(=O)N([C@H](C)CO)C[C@H]2C)cc1	x	-4	-1
CCCNC(=O)Nc1ccc2c(c1)C(=O)N(C)C[C@@H](OC)[C@H](C)CN(Cc1ccccc1)[C@@H](C)CO2	0	x	x
COc1ccc(S(=O)(=O)Nc2ccc3c(c2)C(=O)N([C@@H](C)CO)C[C@@H](C)[C@@H](CN(C)C(=O)CCCN(C)C)OCCCC[C@@H](C)O3)cc1	1	1	-1
O=C(C[C@H]1CC[C@@H]2[C@H](COC[C@@H](O)CN2S(=O)(=O)c2ccccc2Cl)O1)NCc1ccccc1Cl	0	3	1
CO[C@H]1CN(C)C(=O)c2ccc(NC(C)=O)cc2OC[C@H](C)N(C(=O)CN2CCOCC2)C[C@H]1C	0	14	-2
COc1cc(C(=O)OCC(=O)NCC2CCCO2)cc(OC)c1OC (stereo unspecified)	0	u	1
C[C@@H]1CN([C@@H](C)CO)C(=O)Cc2cc(NC(=O)Cc3ccccc3)ccc2O[C@@H]1CN(C)S(=O)(=O)c1ccc(F)cc1	0	10	0
O=C(C[C@@H]1CC[C@@H]2[C@H](COC[C@@H](O)CN2C(=O)c2cnccn2)O1)NCc1ccccc1	0	-5	-4
O=C(CN1CCOCC1)N[C@H]1CC[C@@H](CCn2cc(C3CCCCC3)nn2)O[C@H]1CO	0	6	0
C[C@H](CO)N1C[C@H](C)[C@@H](CN(C)Cc2ccccc2F)Oc2cc(C#CCN(C)C)ccc2S1(=O)=O	1	20	-2
COc1ccc(-c2cnc3c(NC(C)=O)cc(-c4cccc(NS(C)(=O)=O)c4)cn23)cc1OC	0	8	x
O=C(Nc1ccc(-c2ccccc2)cc1)c1ccc2c(c1)S(=O)(=O)c1ccccc1C2=O	0	-16	-1
CCCC#Cc1cnc2c(c1)C(=O)N([C@H](C)CO)C[C@H](C)[C@H](CN(C)C(=O)CCN1CCCCC1)O2	0	-1	-13
O=C(NN1C(=O)/C(=C/C=C/c2ccco2)SC1=S)c1ccncc1	x	-3	43*
CN1CCN(CC(O)COc2ccc(S(=O)(=O)N3CCOCC3)cc2)CC1 (stereo unspecified)	-1	46*	-4
COc1ccc(NC(=O)Nc2ccc3c(c2)C(=O)N([C@H](C)CO)C[C@H](C)[C@@H](CN(C)S(=O)(=O)c2ccccc2)OCCCC[C@H](C)O3)cc1	x	1	16*
CCC(=O)Nc1ccc2c(c1)C(=O)N(C)[C@H]1CC[C@@H](CC(=O)N3CCCCC3)O[C@H]1CO2	0	u	0
C[C@@H]1CN([C@@H](C)CO)S(=O)(=O)c2ccc(C#CCN(C)C)cc2O[C@@H]1CN(C)Cc1ccccc1F	0	45*	3
Nc1nnc(SCC(=O)Nc2nnc(-c3ccccc3)o2)s1	4	-2	-9
C[C@@H]1CCCCO[C@H](CN(C)S(=O)(=O)c2cccs2)[C@@H](C)CN([C@H](C)CO)C(=O)c2cc(NS(C)(=O)=O)ccc2O1	0	1	-1
COc1ccc(-n2c(C)cc(C)c(C(C)=O)c2=S)cc1	2	-11	27*
C[C@@H]1CCCCO[C@H](CN(C)C(=O)Nc2cccc3ccccc23)[C@@H](C)CN([C@H](C)CO)C(=O)c2cc(N(C)C)ccc2O1	0	-9	27*!
SMILES	E-selectin induc	DENV2 CPE rescue	SIRT5 inh
Cc1ccc(S(=O)(=O)N(C)C[C@@H]2OCCCC[C@@H](C)Oc3ccc(NC(=O)Nc4ccc(C(F)(F)F)cc4)cc3C(=O)N([C@@H](C)CO)C[C@H]2C)cc1	x	53*	5
CN1C(=O)C(=O)/C(=C(/O)c2ccccc2)C1c1ccc(Br)cc1 (stereo unspecified)	x	6	-4
Cc1cn(CC(=O)NCCCc2ccccc2)c(=O)[nH]c1=O	0	-20	-5
C[C@H]1CN([C@@H](C)CO)C(=O)c2cccc(NC(=O)Nc3ccc(F)cc3)c2O[C@H]1CN(C)Cc1ccncc1	58*	-3	1
C/C(C=O)=C/c1ccccc1	x	91*	x
COc1ccc(CNC(=O)C[C@H]2C(=O)N(Cc3ccc(OC)cc3)C[C@@H]2Cc2ccccc2)cc1	x	-1	x
C[C@@H]1CCCCO[C@H](CN(C)S(=O)(=O)c2ccc(F)cc2)[C@H](C)CN([C@@H](C)CO)C(=O)c2cc(NS(C)(=O)=O)ccc2O1	0	-7	0
COCC(=O)N1C[C@@H](C)[C@@H](OC)CN(C)C(=O)c2cc(NS(C)(=O)=O)ccc2OC[C@H]1C	0	-6	-7
Cc1noc(C)c1S(=O)(=O)N(C)C[C@H]1OCCCC[C@@H](C)Oc2ccc(NC(=O)Nc3ccccc3)cc2C(=O)N([C@@H](C)CO)C[C@@H]1C	1	12	8
